Results published in ChEMBL document CHEMBL3046679, “Design, synthesis, and biological activities of arylmethylamine substituted chlorotriazine and methylthiotriazine compounds” (J Agric Food Chem, 2011).
Activity calls are given as the source filed them. No cut-off for these calls is given here.

Tests used:
Pyrenophora teres [1] = assay: Fungicidal activity against Pyrenophora teres assessed as inhibition of disease development in compound treated leaf pieces at 20 ppm relative to untreated control (barley-preventative); format: functional
Method in brief: (§1)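 Preventative leaf-piece test on host tissue (tomato, vine, wheat or barley). Formulated compound applied at 200, 60 and 20 ppm before spore inoculation. Disease scored 3–9 days after inoculation, depending on the pathogen, as percent inhibition of disease development versus untreated controls. Values are the mean across replicates.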

Pyrenophora teres [2] = assay: Fungicidal activity against Pyrenophora teres assessed as inhibition of disease development in compound treated leaf pieces at 200 ppm relative to untreated control (barley-preventative); format: functional; method in brief: as §1
Uromyces viciae-fabae = assay: Fungicidal activity against Uromyces viciae-fabae assessed as inhibition of mycelia growth at 100 ppm; format: functional, organism-based
Method in brief: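 Leaf-piece assay on bean at 100 ppm, with compound applied before spore inoculation and two replicates. Each well scored 99 for complete inhibition, 55 for partial and 0 for none; value is the mean score across replicates.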

Arabidopsis thaliana = assay: Herbicidal activity against Arabidopsis thaliana assessed as growth inhibition at 10 ppm by 96-well plate test; format: functional; conditions: read-out: GI
Method in brief: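 96-well plate herbicide screen: Arabidopsis thaliana at 10 ppm and Poa annua at 32 ppm, two replicates. Plates incubated seven days in a controlled-environment cabinet. Each replicate scored 0 (no visible effect) or 99 (herbicidal effect); values are the mean of the two. Atrazine used as reference.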

Puccinia triticina [3] = assay: Fungicidal activity against Puccinia triticina assessed as inhibition of disease development in compound treated leaf pieces at 60 ppm relative to untreated control (wheat-curative); format: functional
Method in brief: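 Curative wheat leaf-piece test against Puccinia triticina. Leaf pieces inoculated with spores first, then treated with formulated compound at 200, 60 or 20 ppm. Disease scored 3–9 days after inoculation as percent inhibition versus untreated controls. Values are the mean across replicates.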

Alternaria solani = assay: Fungicidal activity against Alternaria solani assessed as inhibition of disease development in compound treated leaf pieces at 20 ppm relative to untreated control (tomato-preventative); format: functional; method in brief: as §1
Fusarium graminearum = assay: Fungicidal activity against Fusarium graminearum assessed as inhibition of mycelia growth at 2 ppm; format: functional, organism-based
Method in brief: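 Mycelial growth test in 96-well plates: compound incorporated into artificial growth medium at 2 ppm, two replicates per rate. Each well scored 99 for complete, 55 for partial or 0 for no inhibition. Values are the mean across replicates; azoxystrobin and prochloraz used as positive controls.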

Puccinia triticina [4] = assay: Fungicidal activity against Puccinia triticina assessed as inhibition of disease development in compound treated leaf pieces at 20 ppm relative to untreated control (wheat-preventative); format: functional; method in brief: as §1
Phytophthora infestans = assay: Fungicidal activity against Phytophthora infestans assessed as inhibition of disease development in compound treated leaf pieces at 60 ppm relative to untreated control (tomato-preventative); format: functional; method in brief: as §1
Pyrenophora teres [5] = assay: Fungicidal activity against Pyrenophora teres assessed as inhibition of disease development in compound treated leaf pieces at 60 ppm relative to untreated control (barley-preventative); format: functional; method in brief: as §1
Lolium perenne = assay: Herbicidal activity against Lolium perenne (perennial ryegrass) assessed as growth inhibition at 1 kg/ha preemergence treatment by glasshouse test; format: functional; conditions: pre-emergence, read-out: GI
Method in brief: (§2)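 Glasshouse screen with pre- or postemergence application at 1.0 kg/ha. Result given as percent inhibition of plant growth; norflurazon and glyphosate used as controls.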

Stellaria media = assay: Herbicidal activity against Stellaria media assessed as growth inhibition at 1 kg/ha postemergence treatment by glasshouse test; format: functional; conditions: post-emergence, read-out: GI; method in brief: as §2

CC(C)Nc1nc(Cl)nc(NCc2ccc(F)cc2)n1
inhibition at 20 ppm (Pyrenophora teres [1]): 0%
inhibition at 200 ppm (Pyrenophora teres [2]): 0%
inhibition (Uromyces viciae-fabae): Active
inhibition of growth at 10 ppm (Arabidopsis thaliana): 99%
inhibition at 60 ppm (Puccinia triticina [3]): 100%
inhibition at 20 ppm (Alternaria solani): 0%
inhibition (Fusarium graminearum): inactive
inhibition at 20 ppm (Puccinia triticina [4]): 0%
inhibition at 60 ppm (Phytophthora infestans): 0%
inhibition at 60 ppm (Pyrenophora teres [5]): 0%
inhibition of growth at 1000 g/ha (Lolium perenne): 30%
inhibition of growth at 1000 g/ha (Stellaria media): 90%
